Source: ChEMBL document CHEMBL1138849, “5-substituted tetrazoles as bioisosteres of carboxylic acids. Bioisosterism and mechanistic studies on glutathione reductase inhibitors as antimalarials” (J Med Chem, 2004)
Activity calls are given as the source filed them. The rule behind the calls is not given here.

Columns and labels:
MRC5 = assay: Cytotoxicity against human diploid embryonic lung cell line hMRC-5 was observed at conc. upto 32 uM; (No cytotoxicity); assay type: functional, cell-based
[1] = target: Glutathione reductase (Plasmodium falciparum 3D7) (UniProt O15770); assay: Catalysis constant against Plasmodium falciparum glutathione reductase
Procedure, shortened: (§1)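 Recombinant human or P. falciparum GR run as a quinone reductase without GSSG. Mix: 100 mM phosphate pH 7.0, 200 mM KCl, 100 μM NADPH, 1% DMSO, enzyme, and naphthoquinone at 10 levels from 10 to 400 μM. NADPH oxidation read at 340 nm (ε 6.22 mM⁻¹ cm⁻¹). Steady-state rates fitted to Michaelis–Menten by nonlinear regression to give Km and Vmax; kcat and kcat/Km calculated.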

[2] = target: T1, Glutathione reductase, mitochondrial (Homo sapiens) (UniProt P00390); assay: Catalysis constant against human glutathione reductase; procedure, shortened: as §1
T1 sequence (whole entry): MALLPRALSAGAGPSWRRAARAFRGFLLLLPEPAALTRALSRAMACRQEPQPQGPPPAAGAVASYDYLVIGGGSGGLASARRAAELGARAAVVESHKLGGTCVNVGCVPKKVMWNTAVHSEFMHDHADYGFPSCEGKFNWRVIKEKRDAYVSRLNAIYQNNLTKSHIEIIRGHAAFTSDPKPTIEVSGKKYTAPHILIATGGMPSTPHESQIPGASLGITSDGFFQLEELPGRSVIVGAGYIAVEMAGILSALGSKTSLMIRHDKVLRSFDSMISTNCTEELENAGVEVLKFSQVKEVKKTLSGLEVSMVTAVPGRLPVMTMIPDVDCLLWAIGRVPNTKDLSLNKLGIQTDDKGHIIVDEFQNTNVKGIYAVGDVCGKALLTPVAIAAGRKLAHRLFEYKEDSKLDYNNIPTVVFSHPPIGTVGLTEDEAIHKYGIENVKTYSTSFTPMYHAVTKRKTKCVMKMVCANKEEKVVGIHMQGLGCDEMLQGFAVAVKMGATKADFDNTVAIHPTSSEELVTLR

[3] = target: T1, Glutathione reductase, mitochondrial (Homo sapiens); assay: Ratio of Catalysis constant Michaelis-Menten constant of human glutathione reductase; procedure, shortened: as §1
[4] = target: Glutathione reductase (Plasmodium falciparum 3D7) (UniProt O15770); assay: Ratio of Catalysis constant Michaelis-Menten constant of Plasmodium falciparum glutathione reductase; procedure, shortened: as §1

Glutathione reductase (Plasmodium falciparum 3D7), sequence (O15770 whole entry): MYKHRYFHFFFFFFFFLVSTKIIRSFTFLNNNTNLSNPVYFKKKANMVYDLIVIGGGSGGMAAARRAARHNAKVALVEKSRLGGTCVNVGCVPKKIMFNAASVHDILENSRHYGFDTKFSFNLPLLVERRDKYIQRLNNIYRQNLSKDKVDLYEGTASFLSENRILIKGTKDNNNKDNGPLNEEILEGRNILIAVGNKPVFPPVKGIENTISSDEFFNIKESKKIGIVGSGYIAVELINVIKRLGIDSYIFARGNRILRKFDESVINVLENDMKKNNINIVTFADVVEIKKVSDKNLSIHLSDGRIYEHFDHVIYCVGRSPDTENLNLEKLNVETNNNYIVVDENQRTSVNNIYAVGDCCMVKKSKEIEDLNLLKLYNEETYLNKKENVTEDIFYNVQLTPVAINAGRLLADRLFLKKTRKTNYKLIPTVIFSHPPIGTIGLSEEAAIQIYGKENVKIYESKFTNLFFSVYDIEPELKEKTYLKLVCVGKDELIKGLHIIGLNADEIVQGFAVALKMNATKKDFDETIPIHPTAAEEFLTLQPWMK

SMILES | Cytotoxicity (MRC5) | further results
CC1=C(CCCCC(=O)O)C(=O)c2ccccc2C1=O | inactive | –
CC1=C(CCCCCC(=O)NCCC#N)C(=O)c2ccccc2C1=O | inactive | –
CC1=C(CCCc2nnnn2CCC#N)C(=O)c2ccccc2C1=O | inactive | –
CC1=C(CCCCCc2nnnn2CCC#N)C(=O)c2ccccc2C1=O | inactive | –
CC1=C(CCCCC(=O)NCCC#N)C(=O)c2ccccc2C1=O | inactive | –
CC1=C(CCCC(=O)NCCC#N)C(=O)c2ccccc2C1=O | inactive | –
CC1=C(CCCCCC(=O)OCCN(C)C)C(=O)c2ccccc2C1=O | inactive | –
CC1=CC(=O)c2ccccc2C1=O | – | K cat [1]: 0.16 s⁻¹; K cat [2]: 0.16 s⁻¹; K cat/Km [3]: 5330 M⁻¹ s⁻¹; K cat/Km [4]: 1990 M⁻¹ s⁻¹
CC1=C(CCCCc2nnnn2CCC#N)C(=O)c2ccccc2C1=O | inactive | –
CC1=C(CCCCCC(=O)O)C(=O)c2ccccc2C1=O | inactive | –
